A short description of assay [1]: Selectivity index, ratio of IC50 for PDE4B1 S133D mutant (unknown origin) to IC50 for PDE4D7 S129D mutant (unknown origin). The method in brief:
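B/D ratio is the IC50 against PDE4B1-S133D (PDE4B*) divided by the IC50 against PDE4D7-S129D (PDE4D*). Both IC50s come from the real-time coupled enzyme assay on the mutationally activated dimeric enzymes.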

In assay [2] the target is 3',5'-cyclic-AMP phosphodiesterase 4B (Homo sapiens, UniProt Q07343, S133D). Description: Inhibition of PDE4B1 S133D mutant (unknown origin) preincubated for 5 to 10 mins followed by substrate addition and measured for 10 mins by coupled enzyme based fluorescence analysis. The method in brief: (§1)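 Mutationally activated dimeric enzymes: PDE4D7-S129D (PDE4D*) and PDE4B1-S133D (PDE4B*). A real-time coupled enzyme assay measured inhibition instead of a fluorescein-labeled cAMP substrate, because the label prevents UCR2 closure. PDE4B* was used to assess subtype selectivity. The method otherwise followed earlier work.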

Assay [3] in a line: Inhibition of PDE4D7 S129D mutant (unknown origin) preincubated for 5 to 10 mins followed by substrate addition and measured for 10 mins by coupled enzyme based fluorescence analysis. Also noted: species or system Homo sapiens. The method in brief: as §1

3',5'-cyclic-AMP phosphodiesterase 4B, sequence (Q07343 whole entry S133D): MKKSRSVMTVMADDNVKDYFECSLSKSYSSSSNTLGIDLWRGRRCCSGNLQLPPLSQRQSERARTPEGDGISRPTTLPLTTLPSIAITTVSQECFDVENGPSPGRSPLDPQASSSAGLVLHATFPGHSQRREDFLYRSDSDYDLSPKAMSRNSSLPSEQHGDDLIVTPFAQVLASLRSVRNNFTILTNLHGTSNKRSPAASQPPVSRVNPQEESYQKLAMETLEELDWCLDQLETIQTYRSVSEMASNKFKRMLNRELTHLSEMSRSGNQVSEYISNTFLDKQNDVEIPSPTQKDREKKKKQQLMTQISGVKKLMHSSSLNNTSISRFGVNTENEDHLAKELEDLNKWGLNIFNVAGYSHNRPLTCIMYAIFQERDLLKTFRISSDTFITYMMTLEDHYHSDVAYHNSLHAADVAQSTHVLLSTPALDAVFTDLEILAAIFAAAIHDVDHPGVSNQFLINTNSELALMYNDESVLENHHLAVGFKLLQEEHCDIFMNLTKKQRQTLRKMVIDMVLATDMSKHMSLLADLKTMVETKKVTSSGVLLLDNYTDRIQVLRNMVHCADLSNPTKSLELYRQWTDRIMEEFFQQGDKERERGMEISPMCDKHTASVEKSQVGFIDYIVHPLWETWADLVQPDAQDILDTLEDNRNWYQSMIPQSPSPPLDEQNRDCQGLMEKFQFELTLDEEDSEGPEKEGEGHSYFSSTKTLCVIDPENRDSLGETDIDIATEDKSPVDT

In general, IC50 refers to the midpoint of a concentration-inhibition curve. Lower therefore signals greater potency. As to `COc1ccc(Cc2cn[nH]c2)nc1-c1ccc2nonc2c1`, the Ratio IC50 in assay [1] stood at 57. The IC50 in assay [2] stood at 730 nM; in assay [3], 13 nM.

Consider `Fc1cccc(-c2nc(Nc3cn[nH]c3)ccc2OC(F)F)c1`, for which, in assay [1], the Ratio IC50 is 13. The IC50 was found to be 1750 nM in assay [2] and 136 nM in assay [3].

With `COc1ccc(Cc2cn[nH]c2)nc1-c1cccc(OC(F)(F)F)c1`, the Ratio IC50 in assay [1] was 162. The results for the IC50 in assay [2] and in assay [3] were 7440 nM and 46 nM, respectively.

With `COc1ccc(Oc2cn[nH]c2)nc1-c1cccc(Cl)c1`, in assay [1], the Ratio IC50 was determined as 14. The results for the 50% inhibitory concentration (IC50) in assay [2] and in assay [3] were 4160 nM and 306 nM, respectively.

Consider `COc1ccc(Cc2cn[nH]c2)nc1-c1cccc(OC(F)F)c1`, for which, in assay [1], the Ratio IC50 is 793. The IC50 in assay [2] amounted to 1070 nM; in assay [3], 1.4 nM.

Turning to `COc1cccc(-c2nc(C(=O)c3cn[nH]c3)ccc2OC(F)F)c1`, the Ratio IC50 in assay [1] stood at 2. In addition, the results for the IC50 in assay [2] and in assay [3] were 1930 nM and 873 nM, respectively.

For the compound `COc1ccc(Cc2cnn(C)c2)nc1-c1cccc(OC(F)F)c1`, the Ratio IC50 in assay [1] worked out at 137. Besides, the values for the IC50 in assay [2] and in assay [3] were 1440 nM and 11 nM, respectively.

Regarding `COc1cccc(-c2nc(Cn3cccn3)ccc2OC(F)F)c1`, in assay [1], the Ratio IC50 is 4. The IC50 in assay [2] turned out to be 1060 nM; in assay [3] it was 281 nM.

`FC(F)Oc1ccc(Cc2cn[nH]c2)nc1-c1cccc(OCc2ccccc2)c1`: in assay [1], the Ratio IC50 was 0.61. Besides, the values for the concentration for half-maximal inhibition (IC50) in assay [2] and in assay [3] were 274 nM and 446 nM, respectively.

For `COc1ccc(Nc2cn[nH]c2)nc1-c1cccc(Cl)c1`, the Ratio IC50 in assay [1] stood at 7. Also, the IC50 in assay [2] turned out to be 3160 nM; in assay [3] it was 468 nM.

Regarding `Fc1cccc(-c2nc(Oc3cn[nH]c3)ccc2OC(F)F)c1`, the Ratio IC50 in assay [1] was 45. For the same compound, the IC50 in assay [2] is 3110 nM; in assay [3], 70 nM.

On to `COc1ccc(Oc2cn[nH]c2)nc1-c1cccc(F)c1`, for which the Ratio IC50 in assay [1] came out at 5. Also, the IC50 in assay [2] came out at 4540 nM; in assay [3], 836 nM.

Consider `COc1ccc(Nc2cn[nH]c2)nc1-c1cccc(F)c1`, for which the Ratio IC50 in assay [1] was determined as 5. The IC50 in assay [2] worked out at 2530 nM; in assay [3], 529 nM.

For `COc1cccc(-c2nc(Cn3ccnc3)ccc2OC(F)F)c1`, the Ratio IC50 in assay [1] is 242. Moreover, the IC50 in assay [2] was 513 nM; in assay [3] it was 2.1 nM.

In the case of `COc1ccc(Cc2ccncc2)nc1-c1cccc(OC(F)F)c1`, in assay [1], the Ratio IC50 stood at 364. Half-maximal inhibition in assay [2] (IC50) required 665 nM. In assay [3], inhibition was half-maximal at 1.8 nM (IC50) and the logIC50 was 0.26 log(nM).

`O=[N+]([O-])c1cccc(-c2nc(Cc3cn[nH]c3)ccc2OC(F)F)c1`: the Ratio IC50 in assay [1] was determined as 254. Moreover, the half-maximal inhibitory concentration (IC50) in assay [2] amounted to 91 nM; in assay [3], 0.36 nM.

Turning to `COc1cccc(-c2nc(CNc3cn[nH]c3)ccc2OC(F)F)c1`, the Ratio IC50 in assay [1] was 4. For the same compound, the IC50 in assay [2] amounted to 2270 nM; in assay [3] it was 530 nM.

For the compound `COc1cccc(-c2nc(Cc3cncnc3)ccc2OC(F)F)c1`, the Ratio IC50 in assay [1] was found to be 116. Besides, the results for the half-inhibitory concentration (IC50) in assay [2] and in assay [3] were 1190 nM and 10.2 nM, respectively.

With `FC(F)Oc1ccc(Cc2ccncc2)nc1-c1cccc(OCc2ccccc2)c1`, the Ratio IC50 in assay [1] stood at 0.84. Moreover, the figures for the IC50 in assay [2] and in assay [3] were 143 nM and 171 nM, respectively.

In the case of `COc1ccc(Cn2ccnc2)nc1-c1cccc(OC(F)F)c1`, the Ratio IC50 in assay [1] was determined as 559. Also, the concentration for half-maximal inhibition (IC50) worked out at 593 nM in assay [2] and 1.06 nM in assay [3].

For `COc1ccc(Cn2cnnn2)nc1-c1cccc(OC(F)F)c1`, in assay [1], the Ratio IC50 is 81. Moreover, the IC50 was found to be 1260 nM in assay [2] and 16 nM in assay [3].

For the compound `COc1ccc(Cc2cn[nH]c2)nc1-c1cccc(Cl)c1`, the Ratio IC50 in assay [1] is 154. For the same compound, the IC50 in assay [2] came out at 923 nM; in assay [3] it was 6 nM.

On to `FC(F)Oc1ccc(Cn2ccnc2)nc1-c1cccc(OCc2ccccc2)c1`, for which the Ratio IC50 in assay [1] is 0.54. Moreover, the IC50 in assay [2] amounted to 46 nM; in assay [3], 85 nM.
